Compounds with a hit are over-represented: about 2.6% of the library has one in this group of screens.
SENP1 FRET inh = blocks the human SENP1 SUMO protease catalytic domain; AID 624204; Q9P0U3; 360,000 compounds, 0.21% hits; recombinant SENP1 catalytic domain, CyPet-SUMO1-YPet FRET cleavage; inhibition, % at 10 µM;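 active = inhibition at least 30% at 10 µM, raw YFP signal under a set limit, fluorescence ratio 0.5 to 1.5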
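Assay system: hSENP1 catalytic domain, recombinant. Amount: SENP1 enzyme, 20 pM final. Schedule: 50 min reaction, RT, dark. Technique: FRET, CFP and YFP emission. Control set: no-enzyme wells low, DMSO-plus-enzyme wells high control.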
Platelet DG rel = modulates dense granule release in human platelets | human platelet-rich plasma, SFLLRN dense granule ATP release, luminescence | inhibition, %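 (compounds screened at 7.5 µM in platelet-rich plasma)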 | 300,000 compounds, 0.22% hits | AID 1663;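 active = mean replicate score, as percent of positive control, at or above 50; inconclusive = mean below 50 but at least one replicate at or above 50; inactive = mean and every replicate below 50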
SENP7 inh = SENP7 protease inhibition. Q9BQF6. recombinant SENP7, Z-RLRGG-aminoluciferin luminescence, 40 min. inhibition, % at 5 µM. 330,000 compounds, 1.5% hits. AID 434973;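 active = inhibition above about 50% at the single test dose, limit read from the data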
Target sequence (Q9BQF6 706-1050 limits assumed): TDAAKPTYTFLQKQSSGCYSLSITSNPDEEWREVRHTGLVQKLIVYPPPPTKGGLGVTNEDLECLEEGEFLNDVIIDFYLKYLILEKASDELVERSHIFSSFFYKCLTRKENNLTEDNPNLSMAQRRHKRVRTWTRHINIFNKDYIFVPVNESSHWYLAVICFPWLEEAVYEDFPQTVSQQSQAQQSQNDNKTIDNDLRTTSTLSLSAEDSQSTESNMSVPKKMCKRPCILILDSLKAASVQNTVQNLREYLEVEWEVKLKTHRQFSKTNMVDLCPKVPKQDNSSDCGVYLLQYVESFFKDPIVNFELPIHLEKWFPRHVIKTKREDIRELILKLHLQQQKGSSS
SENP8 block-1 = SENP8 protease inhibition. Q96LD8. purified SENP8, Z-RLRGG-aminoluciferin cleavage, luminescence. inhibition, % at 10 µM. 330,000 compounds, 1.2% hits. AID 2540; in the data active = inhibition above about 50%
Target sequence (Q96LD8 whole entry, looked up): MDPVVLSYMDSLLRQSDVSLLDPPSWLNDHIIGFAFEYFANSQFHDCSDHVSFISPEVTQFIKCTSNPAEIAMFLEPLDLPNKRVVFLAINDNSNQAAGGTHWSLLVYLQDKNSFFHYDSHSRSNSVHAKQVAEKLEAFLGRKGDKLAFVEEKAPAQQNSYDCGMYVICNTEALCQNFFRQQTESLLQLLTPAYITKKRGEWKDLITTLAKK
SENP8 block-2 = inhibitors of human SENP8 protease; inhibition, % at 20 µM; Q96LD8; recombinant SENP8, Nedd8 substrate fluorescence; 360,000 compounds, 0.64% hits; in the data active = inhibition mostly above about 40%, no sharp cut-off; inactive = mostly below about 27%
SENP6 inh = SENP6 protease inhibition; Q9GZR1; Recombinant SENP6 catalytic domain, aminoluciferin luminescence; inhibition, % at 10 µM; 330,000 compounds, 1.8% hits; AID 2599;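 active = inhibition above about 50% at the single tested dose, limit read from the data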
SENP8 conf = confirmation of human SENP8 protease inhibitors; 6,200 compounds, 40% hits; inhibition, % at 12.5 µM; AID 488912; shares compounds with SENP7 inh; Recombinant SENP8, Z-RLRGG-aminoluciferin luminescence, 60 min;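 active = mean inhibition across replicates above about 50%, limit read from the data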
SENP6 confirm = confirmation of human SENP6 protease inhibitors. shares compounds with SENP7 inh. recombinant SENP6, Z-RLRGG-aminoluciferin luminescence. inhibition, % at 12.5 µM. 6,200 compounds, 58% hits. AID 488915
SENP7 conf = confirmation of human SENP7 protease inhibitors; shares compounds with SENP7 inh; recombinant SENP7, Z-RLRGG-aminoluciferin luminescence, 40 min; inhibition, % at 12.5 µM; 6,200 compounds, 69% hits
Casp3 SENP sel = selectivity test for SENP inhibitors: human caspase-3 inhibition; 6,200 compounds, 60% hits; purified caspase-3, Z-DEVD-aminoluciferin luminescence, 60 min; shares compounds with SENP7 inh; inhibition, % at 12.5 µM;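 active = mean inhibition above about 50%, limit read from the data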
Luc interf = luminescence interference (SENP counter-screen). shares compounds with SENP7 inh. Pre-incubated SENP8/Z-RLRGG-aminoluciferin, luciferase luminescence interference. inhibition, % at 12.5 µM. 6,200 compounds, 39% hits. AID 488919;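 active = mean inhibition above about 50% when retested at one dose, limit read from the data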
Large screens that a line does not name were inactive (follow-up assays come after a bar, where shown).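 Rule for the calls, unless noted: active = mean inhibition above about 50% in the one-dose retest (limit read from the data); inactive = the rest.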

O=C(O/N=C1/CCCc2occc21)c1ccccc1	SENP7 inh 95, SENP8 block-1 84, SENP6 inh 89 | SENP8 conf inactive | SENP6 confirm 84 | SENP7 conf 98 | Casp3 SENP sel 92 | Luc interf 54
Cc1ccccc1Nc1nnc(SCC2CCCCO2)s1 (stereo not drawn)	SENP7 inh 87, SENP8 block-1 77, SENP6 inh 90 | SENP8 conf 81 | SENP6 confirm 82 | SENP7 conf 97 | Casp3 SENP sel 88 | Luc interf 77
O=C(NC(=S)Nc1cc(S(=O)(=O)N2CCOCC2)ccc1N1CCOCC1)C1CCCC1	none (no result: SENP1 FRET inh, SENP8 block-2)
Cc1c(C)c2c(OCC(=O)N3CCC(C(N)=O)CC3)cc3c(c2oc1=O)CCC(C)(C)O3	none
Cc1cccnc1Nc1nc(-c2ccc(O)cc2)cs1	SENP7 inh 94, SENP8 block-1 96, SENP6 inh 93 | SENP8 conf 96 | SENP6 confirm 98 | SENP7 conf 102 | Casp3 SENP sel 89 | Luc interf 97
O=C(Nc1scc(-c2ccccc2)c1C(=O)O)c1ccco1	SENP6 inh 70.7 | SENP8 conf 62.2 | SENP6 confirm 60.1 | SENP7 conf 87.3 | Casp3 SENP sel 83.0 | Luc interf 75.5
COc1cc(C(=O)Nc2ccn(C)n2)ccc1OC(F)F	none (no result: Platelet DG rel)
COc1ccc2[nH]c3c(c2c1)CCn1c-3nc2ccccc2c1=O	SENP7 inh 80 (no result: Platelet DG rel) | SENP8 conf inactive | SENP6 confirm inactive | SENP7 conf inactive | Casp3 SENP sel inactive | Luc interf inactive
COc1ccc(NC2CCCN(C(=O)CN3CCOC3=O)C2)cc1 (stereo not drawn)	none
CCOC(=O)c1[nH]c(C)c(C(=O)OCC(=O)NC(C)c2ccc(F)cc2)c1C (stereo not drawn)	none (no result: Platelet DG rel)
Cc1ccc(/C=C/c2nnc(-c3cccc(C)c3)o2)cc1	SENP8 block-1 68, SENP6 inh 80 | SENP8 conf inactive | SENP6 confirm inactive | SENP7 conf inactive | Casp3 SENP sel inactive | Luc interf inactive
C=CCn1c(CSc2nc3ccccc3s2)nnc1SCC(=O)NCCN1CCOCC1	none
Brc1ccccc1-c1nc(-c2ccccc2)no1	SENP7 inh 98, SENP8 block-1 95, SENP6 inh 97 (no result: SENP1 FRET inh, SENP8 block-2) | SENP8 conf inactive | SENP6 confirm 99 | SENP7 conf 103 | Casp3 SENP sel 94 | Luc interf 91
CC1=NCCN1CCNC(=O)Nc1cc(C)cc(C)c1	none
CCCCN(C)C(=O)c1ccc2c(c1)S(=O)(=O)c1ccccc1C2=O	none
Cc1cc(C(=O)COC(=O)c2ccc[nH]c2=O)c(C)n1C1CC1	none
Cc1cccc(C)c1NC(=O)C1(C)CN(S(C)(=O)=O)CC(=O)N1CCOc1ccccc1 (stereo not drawn)	none (no result: Platelet DG rel, SENP7 inh, SENP8 block-1, SENP6 inh)
Cc1ccc(-n2cc(C(=O)c3ccccc3O)cn2)cc1	SENP7 inh 97, SENP8 block-1 92, SENP6 inh 91 | SENP8 conf inactive | SENP6 confirm 97 | SENP7 conf 101 | Casp3 SENP sel 92 | Luc interf inactive
COC(=O)c1cccc(-c2noc(-c3ccccc3F)n2)c1	SENP7 inh 81, SENP6 inh 64 (no result: Platelet DG rel) | SENP8 conf inactive | SENP6 confirm inactive | SENP7 conf 66 | Casp3 SENP sel 56 | Luc interf inactive
O=C(COC(=O)C12CC3CC(CC(O)(C3)C1)C2)Nc1cccc(Br)c1	none (no result: Platelet DG rel)
CCC(C(=O)Nc1ccc2c(c1)OCCO2)n1nnc2ccccc2c1=O (stereo not drawn)	none
Oc1c(C=Nc2cccnc2)sc2ccccc12	SENP8 block-1 58, SENP6 inh 78 | SENP8 conf inactive | SENP6 confirm 73 | SENP7 conf 95 | Casp3 SENP sel 81 | Luc interf 75
COc1cccc(/C=C2\CCC(C3CCCC3)C2=O)c1 (stereo not drawn)	SENP6 inh 50.3 | SENP8 conf inactive | SENP6 confirm inactive | SENP7 conf 66.5 | Casp3 SENP sel inactive | Luc interf inactive
Cc1cc(C)nc(N2C(=O)CC(C(=O)O)NC2=NCCc2c[nH]c3ccccc23)n1 (stereo not drawn)	none
Cc1ccc(-c2cn3nc(-c4ccccc4)c(-c4ccccc4)nc3n2)cc1	none
Cc1cc(NC(=O)c2cccc(F)c2)ncc1NC(=O)c1ccco1	Platelet DG rel inconclusive, SENP7 inh 93, SENP8 block-1 82, SENP6 inh 94 | SENP8 conf 87 | SENP6 confirm 87 | SENP7 conf 99 | Casp3 SENP sel 95 | Luc interf 88
O=c1c2c3c(sc2nc2n1CCCCC2)CCCC3	SENP6 inh 62 | SENP8 conf inactive | SENP6 confirm inactive | SENP7 conf 57 | Casp3 SENP sel 56 | Luc interf inactive
Cc1ccc(Cl)cc1Nc1nc(-c2sc(NC(=O)c3ccco3)nc2C)cs1	none
CN(N=Nc1ccc([N+](=O)[O-])cc1)c1ccccc1	SENP7 inh 60, SENP6 inh 60 | SENP8 conf inactive | SENP6 confirm inactive | SENP7 conf inactive | Casp3 SENP sel inactive | Luc interf inactive
CN(N=Nc1cccc([N+](=O)[O-])c1)c1ccccc1	SENP6 inh 51 | SENP8 conf inactive | SENP6 confirm 50 | SENP7 conf 73 | Casp3 SENP sel inactive | Luc interf inactive
O=C(Nc1nc2ccccc2[nH]1)c1cccs1	SENP7 inh 69.4 | SENP8 conf inactive | SENP6 confirm 72.6 | SENP7 conf 88.8 | Casp3 SENP sel 87.5 | Luc interf inactive
CC(C)(C)NC(=O)NC(=O)COC(=O)c1cccc(OC(F)F)c1	none
CC(=O)Oc1c(C)cc(Cl)cc1C(=O)Nc1ccc([N+](=O)[O-])cc1Cl	SENP7 inh 97.6, SENP6 inh 84.1 | SENP8 conf inactive | SENP6 confirm inactive | SENP7 conf inactive | Casp3 SENP sel inactive | Luc interf inactive
CCN(CC(=O)NCc1ccc(F)cc1)C(=O)c1cccnc1SC	none
COc1ccc(-c2nnc(-c3ccc(N(C)C)cc3)o2)cc1	none
